The first assay deals with PC-3. The assay can be described thus: Antiproliferative activity against human PC3 cells assessed as decrease in cell viability after 3 days by WST assay. The following applies: PC-3, 72 h. Type of assay: functional, cell-based. In short, it runs like this:
(§1)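 Cells were seeded at 3,200 per well. PC-3 and LNCaP were grown in RPMI-1640 and DU-145 in EMEM, each with 10% FBS and 1% penicillin/streptomycin, at 37 °C and 5% CO2. Cells were exposed for 3 days to at least five concentrations, with DMSO as vehicle control. WST-1 reagent was then added for 3 h at 37 °C and absorbance read at 430 nm. IC50 came from linear inhibition, averaged over triplicates.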
What is called IC50 is the concentration that inhibits the measured activity by half. Turning to `O=C(/C=C/c1ccccn1)/C=C/c1nccs1`, the IC50 was determined as 550 nM.

Take `CCn1c(/C=C/C(=O)/C=C/c2ccccn2)nc2ccccc21`: the IC50 turned out to be 230 nM.

Take `COc1ccc(/C=C/C(=O)/C=C/c2ccccn2)cc1OC`: the IC50 worked out at 1700 nM.

`CCC(C)n1ccnc1/C=C/C(=O)/C=C/c1ccc(OC)c(OC)c1` (centres undefined): the IC50 was 1330 nM.

Take `Cc1nc(C(F)(F)F)c(/C=C/C(=O)/C=C/c2nc3ccccc3n2C)s1`: the IC50 was 480 nM.

In the case of `CC(C)n1ccnc1/C=C/C(=O)/C=C/c1cnc(N2CCCC2)s1`, the half-maximal inhibitory concentration (IC50) was 6860 nM.

For `Cc1cccc(/C=C/C(=O)/C=C/c2ccccn2)n1`, the concentration for half-maximal inhibition (IC50) was 540 nM.

Turning to `CCCn1c(/C=C/C(=O)/C=C/c2sc(C)nc2C(F)(F)F)nc2ccccc21`, the concentration for half-maximal inhibition (IC50) stood at 550 nM.

In the case of `COc1cc(/C=C/C(=O)/C=C/c2ccccn2)cc(OC)c1OC`, the concentration for half-maximal inhibition (IC50) turned out to be 840 nM.

For the compound `CCC(C)n1ccnc1/C=C/C(=O)/C=C/c1conc1C` (centres undefined), the IC50 was determined as 370 nM.

Consider `CC(C)Cn1ccnc1/C=C/C(=O)/C=C/c1nc2ccccc2n1CC(C)C`, for which the IC50 was 200 nM.

For a further assay, the system named is DU-145. The assay can be described thus: Antiproliferative activity against human DU145 cells assessed as decrease in cell viability after 3 days by WST assay. It is filed as functional, cell-based. Conditions: DU-145, 72 h. In short, it runs like this:
as §1
For the compound `O=C(/C=C/c1ccccn1)/C=C/c1nccs1`, the half-inhibitory concentration (IC50) was found to be 1130 nM.

Consider `CCn1c(/C=C/C(=O)/C=C/c2ccccn2)nc2ccccc21`, for which the half-inhibitory concentration (IC50) was found to be 460 nM.

Turning to `COc1ccc(/C=C/C(=O)/C=C/c2ccccn2)cc1OC`, the IC50 was 2050 nM.

`CCC(C)n1ccnc1/C=C/C(=O)/C=C/c1ccc(OC)c(OC)c1` (centres undefined): the 50% inhibitory concentration (IC50) is 850 nM.

On to `Cc1nc(C(F)(F)F)c(/C=C/C(=O)/C=C/c2nc3ccccc3n2C)s1`, for which the IC50 came out at 780 nM.

In the case of `CC(C)n1ccnc1/C=C/C(=O)/C=C/c1cnc(N2CCCC2)s1`, the half-maximal inhibitory concentration (IC50) came out at 3680 nM.

`Cc1cccc(/C=C/C(=O)/C=C/c2ccccn2)n1`: the half-maximal inhibitory concentration (IC50) was 630 nM.

In the case of `CCCn1c(/C=C/C(=O)/C=C/c2sc(C)nc2C(F)(F)F)nc2ccccc21`, the 50% inhibitory concentration (IC50) worked out at 840 nM.

Regarding `COc1cc(/C=C/C(=O)/C=C/c2ccccn2)cc(OC)c1OC`, the IC50 was 830 nM.

Consider `CCC(C)n1ccnc1/C=C/C(=O)/C=C/c1conc1C` (centres undefined), for which the IC50 turned out to be 750 nM.

Consider `CC(C)Cn1ccnc1/C=C/C(=O)/C=C/c1nc2ccccc2n1CC(C)C`, for which the IC50 is 370 nM.

A further assay has as its system LNCaP. The assay can be described thus: Antiproliferative activity against human LNCAP cells assessed as decrease in cell viability after 3 days by WST assay. Type of assay: functional, cell-based. Conditions: 72 h. In short, it runs like this: as §1
For the compound `O=C(/C=C/c1ccccn1)/C=C/c1nccs1`, the 50% inhibitory concentration (IC50) came out at 450 nM.

For the compound `CCn1c(/C=C/C(=O)/C=C/c2ccccn2)nc2ccccc21`, the IC50 is 120 nM.

Consider `COc1ccc(/C=C/C(=O)/C=C/c2ccccn2)cc1OC`, for which the IC50 was found to be 1760 nM.

As to `CCC(C)n1ccnc1/C=C/C(=O)/C=C/c1ccc(OC)c(OC)c1` (centres undefined), the half-maximal inhibitory concentration (IC50) was found to be 910 nM.

In the case of `Cc1nc(C(F)(F)F)c(/C=C/C(=O)/C=C/c2nc3ccccc3n2C)s1`, the IC50 was found to be 340 nM.

Turning to `CC(C)n1ccnc1/C=C/C(=O)/C=C/c1cnc(N2CCCC2)s1`, the IC50 was 4050 nM.

In the case of `Cc1cccc(/C=C/C(=O)/C=C/c2ccccn2)n1`, the IC50 was 300 nM.

For `CCCn1c(/C=C/C(=O)/C=C/c2sc(C)nc2C(F)(F)F)nc2ccccc21`, the IC50 was determined as 460 nM.

Take `COc1cc(/C=C/C(=O)/C=C/c2ccccn2)cc(OC)c1OC`: the IC50 is 400 nM.

With `CCC(C)n1ccnc1/C=C/C(=O)/C=C/c1conc1C` (centres undefined), the IC50 turned out to be 240 nM.

With `CC(C)Cn1ccnc1/C=C/C(=O)/C=C/c1nc2ccccc2n1CC(C)C`, the IC50 worked out at 560 nM.

The next assay relates to PC-3. Nature of the assay: Potency index, ratio of curcumin IC50 to test compound IC50 for human PC3 cells. It is filed as functional.
Details: not given
In the case of `O=C(/C=C/c1ccccn1)/C=C/c1nccs1`, the “Ratio IC50” value was determined as 46.

As for `CCn1c(/C=C/C(=O)/C=C/c2ccccn2)nc2ccccc21`, the “Ratio IC50” value was 111.

With `COc1ccc(/C=C/C(=O)/C=C/c2ccccn2)cc1OC`, the “Ratio IC50” value is 15.

Take `CCC(C)n1ccnc1/C=C/C(=O)/C=C/c1ccc(OC)c(OC)c1` (centres undefined): the “Ratio IC50” value is listed as 19.

As for `Cc1nc(C(F)(F)F)c(/C=C/C(=O)/C=C/c2nc3ccccc3n2C)s1`, the “Ratio IC50” value worked out at 53.

In the case of `CC(C)n1ccnc1/C=C/C(=O)/C=C/c1cnc(N2CCCC2)s1`, the “Ratio IC50” value is given as 4.

On to `Cc1cccc(/C=C/C(=O)/C=C/c2ccccn2)n1`, for which the “Ratio IC50” value is 47.

On to `CCCn1c(/C=C/C(=O)/C=C/c2sc(C)nc2C(F)(F)F)nc2ccccc21`, for which the “Ratio IC50” value was 46.

With `COc1cc(/C=C/C(=O)/C=C/c2ccccn2)cc(OC)c1OC`, the “Ratio IC50” value amounted to 30.

For `CCC(C)n1ccnc1/C=C/C(=O)/C=C/c1conc1C` (centres undefined), the “Ratio IC50” value is 69.

Regarding `CC(C)Cn1ccnc1/C=C/C(=O)/C=C/c1nc2ccccc2n1CC(C)C`, the “Ratio IC50” value was 127.

The next assay has as its system DU-145. Nature of the assay: Potency index, ratio of curcumin IC50 to test compound IC50 for human DU145 cells.
Details: not given
Type of assay: functional.
As to `O=C(/C=C/c1ccccn1)/C=C/c1nccs1`, the “Ratio IC50” value amounted to 23.

Consider `CCn1c(/C=C/C(=O)/C=C/c2ccccn2)nc2ccccc21`, for which the “Ratio IC50” value turned out to be 57.

Take `COc1ccc(/C=C/C(=O)/C=C/c2ccccn2)cc1OC`: the “Ratio IC50” value stood at 13.

Consider `CCC(C)n1ccnc1/C=C/C(=O)/C=C/c1ccc(OC)c(OC)c1` (centres undefined), for which the “Ratio IC50” value turned out to be 31.

Consider `Cc1nc(C(F)(F)F)c(/C=C/C(=O)/C=C/c2nc3ccccc3n2C)s1`, for which the “Ratio IC50” value is recorded as 34.

Regarding `CC(C)n1ccnc1/C=C/C(=O)/C=C/c1cnc(N2CCCC2)s1`, the “Ratio IC50” value is on record as 7.

With `Cc1cccc(/C=C/C(=O)/C=C/c2ccccn2)n1`, the “Ratio IC50” value was found to be 42.

On to `CCCn1c(/C=C/C(=O)/C=C/c2sc(C)nc2C(F)(F)F)nc2ccccc21`, for which the “Ratio IC50” value stood at 31.

For the compound `COc1cc(/C=C/C(=O)/C=C/c2ccccn2)cc(OC)c1OC`, the “Ratio IC50” value was found to be 32.

Take `CCC(C)n1ccnc1/C=C/C(=O)/C=C/c1conc1C` (centres undefined): the “Ratio IC50” value worked out at 35.

As for `CC(C)Cn1ccnc1/C=C/C(=O)/C=C/c1nc2ccccc2n1CC(C)C`, the “Ratio IC50” value came to 71.

Another assay concerns LNCaP. The assay can be described thus: Potency index, ratio of curcumin IC50 to test compound IC50 for human LNCAP cells. Type of assay: functional.
Details: not given
For `O=C(/C=C/c1ccccn1)/C=C/c1nccs1`, the “Ratio IC50” value was 30.

`CCn1c(/C=C/C(=O)/C=C/c2ccccn2)nc2ccccc21`: the “Ratio IC50” value is reported as 113.

On to `COc1ccc(/C=C/C(=O)/C=C/c2ccccn2)cc1OC`, for which the “Ratio IC50” value was 8.

`CCC(C)n1ccnc1/C=C/C(=O)/C=C/c1ccc(OC)c(OC)c1` (centres undefined): the “Ratio IC50” value is given as 15.

As for `Cc1nc(C(F)(F)F)c(/C=C/C(=O)/C=C/c2nc3ccccc3n2C)s1`, the “Ratio IC50” value amounted to 40.

With `CC(C)n1ccnc1/C=C/C(=O)/C=C/c1cnc(N2CCCC2)s1`, the “Ratio IC50” value turned out to be 3.

As to `Cc1cccc(/C=C/C(=O)/C=C/c2ccccn2)n1`, the “Ratio IC50” value was found to be 45.

Regarding `CCCn1c(/C=C/C(=O)/C=C/c2sc(C)nc2C(F)(F)F)nc2ccccc21`, the “Ratio IC50” value was determined as 30.

Regarding `COc1cc(/C=C/C(=O)/C=C/c2ccccn2)cc(OC)c1OC`, the “Ratio IC50” value was 34.

For the compound `CCC(C)n1ccnc1/C=C/C(=O)/C=C/c1conc1C` (centres undefined), the “Ratio IC50” value was 57.

As for `CC(C)Cn1ccnc1/C=C/C(=O)/C=C/c1nc2ccccc2n1CC(C)C`, the “Ratio IC50” value is given as 24.

For a further assay, the system named is PWR-1E. Nature of the assay: Antiproliferative activity against human PWR-1E cells expressing androgen receptor and PSA assessed as decrease in cell viability after 3 days by WST assay. It is filed as functional, cell-based. Conditions: 72 h. In short, it runs like this:
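Non-malignant prostate epithelial PWR-1E (adenovirus 12/SV40-immortalized) was seeded at 5,000 per well. Cells were exposed for 3 days at 37 °C in a CO2 incubator to at least five concentrations, with DMSO as vehicle control. WST-1 reagent was then added for 3 h at 37 °C and absorbance read at 430 nm. IC50 came from linear inhibition, as the mean of triplicate determinations.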
Take `CCn1c(/C=C/C(=O)/C=C/c2ccccn2)nc2ccccc21`: the IC50 is 40 nM.

For the compound `COc1cc(/C=C/C(=O)CC(=O)/C=C/c2ccc(O)c(OC)c2)ccc1O` [CURCUMIN], the concentration for half-maximal inhibition (IC50) was determined as 8850 nM.

A further assay concerns PWR-1E. The assay can be described thus: Potency index, ratio of curcumin IC50 to test compound IC50 for human PWR-1E cells expressing androgen receptor and PSA.
Details: not given
Type of assay: functional.
In the case of `CCn1c(/C=C/C(=O)/C=C/c2ccccn2)nc2ccccc21`, the “Ratio IC50” value is 221.

The record behind these values is ChEMBL document CHEMBL4190216, “Asymmetric 1,5-diarylpenta-1,4-dien-3-ones: Antiproliferative activity in prostate epithelial cell models and pharmacokinetic studies” (Eur J Med Chem, 2017).
